Source: ChEMBL document CHEMBL3112461, “Synthesis and characterization of a novel series of agonist compounds as potential radiopharmaceuticals for imaging dopamine D₂/₃ receptors in their high-affinity state” (J Med Chem, 2014)
Where a name gives a salt, the structure may show the parent alone. Activity calls are given as the source filed them. The rule behind the calls is not given here.

How the values were obtained:
[1] = target: D(3) dopamine receptor (Homo sapiens, UniProt P35462); assay: Displacement of [3H]spiperone from human dopamine D3 receptor transfected in HEK293 cells after 2 hrs by scintillation counting analysis; assay type: cell-based
Chain of D(3) dopamine receptor (P35462 whole entry): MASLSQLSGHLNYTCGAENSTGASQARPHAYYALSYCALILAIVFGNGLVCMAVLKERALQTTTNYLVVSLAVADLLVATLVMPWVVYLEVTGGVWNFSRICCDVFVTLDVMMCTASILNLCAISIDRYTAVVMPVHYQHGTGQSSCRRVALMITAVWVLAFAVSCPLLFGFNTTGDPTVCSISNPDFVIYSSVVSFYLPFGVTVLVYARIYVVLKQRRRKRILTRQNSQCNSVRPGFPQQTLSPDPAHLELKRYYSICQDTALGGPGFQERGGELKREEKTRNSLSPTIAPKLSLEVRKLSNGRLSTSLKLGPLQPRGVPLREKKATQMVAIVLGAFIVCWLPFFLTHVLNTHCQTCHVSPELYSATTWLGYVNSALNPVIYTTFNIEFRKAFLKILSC

[2] = organism: Homo sapiens; assay: Selectivity ratio of Ki for human dopamine D1-like receptor to Ki for human dopamine D2-like receptor
[3] = target: T1, D(4) dopamine receptor (Homo sapiens, UniProt P21917); assay: Displacement of [3H]spiperone from human dopamine D4 receptor transfected in HEK293 cells after 2 hrs by scintillation counting analysis; assay type: cell-based
T1 sequence (P21917 whole entry): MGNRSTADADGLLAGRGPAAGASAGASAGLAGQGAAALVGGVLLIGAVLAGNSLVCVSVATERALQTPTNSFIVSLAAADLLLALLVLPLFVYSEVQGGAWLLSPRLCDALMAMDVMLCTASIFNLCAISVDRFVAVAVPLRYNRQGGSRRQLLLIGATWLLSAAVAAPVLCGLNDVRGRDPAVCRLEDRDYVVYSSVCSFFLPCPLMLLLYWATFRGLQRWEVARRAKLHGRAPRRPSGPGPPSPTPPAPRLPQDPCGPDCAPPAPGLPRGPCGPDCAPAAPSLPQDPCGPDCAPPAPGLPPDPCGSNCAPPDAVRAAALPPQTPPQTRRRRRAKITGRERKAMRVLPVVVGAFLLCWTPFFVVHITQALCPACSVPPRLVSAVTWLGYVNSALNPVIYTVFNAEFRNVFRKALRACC

[4] = target: D(1B) dopamine receptor (Homo sapiens, UniProt P21918); assay: Displacement of [3H]SCH23390 from human dopamine D5 receptor transfected in HEK293 cells after 2 hrs by scintillation counting analysis; assay type: cell-based
Chain of D(1B) dopamine receptor (P21918 whole entry): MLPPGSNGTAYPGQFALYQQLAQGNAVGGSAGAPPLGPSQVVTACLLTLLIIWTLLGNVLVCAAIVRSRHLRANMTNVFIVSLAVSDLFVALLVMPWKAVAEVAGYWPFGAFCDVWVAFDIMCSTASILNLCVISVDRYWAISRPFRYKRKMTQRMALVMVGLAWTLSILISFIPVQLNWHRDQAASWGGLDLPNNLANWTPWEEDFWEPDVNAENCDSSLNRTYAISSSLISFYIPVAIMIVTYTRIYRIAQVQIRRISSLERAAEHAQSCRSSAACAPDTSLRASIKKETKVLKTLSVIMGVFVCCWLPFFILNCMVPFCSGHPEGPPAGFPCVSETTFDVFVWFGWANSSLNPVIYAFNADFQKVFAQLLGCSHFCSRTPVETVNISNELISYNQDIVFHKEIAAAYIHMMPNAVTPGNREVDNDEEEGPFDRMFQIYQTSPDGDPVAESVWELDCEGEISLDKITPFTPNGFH

[5] = target: D(1A) dopamine receptor (Homo sapiens, UniProt P21728); assay: Displacement of [3H]SCH23390 from human dopamine D1 receptor transfected in HEK293 cells after 2 hrs by scintillation counting analysis; assay type: cell-based
Chain of D(1A) dopamine receptor (P21728 whole entry): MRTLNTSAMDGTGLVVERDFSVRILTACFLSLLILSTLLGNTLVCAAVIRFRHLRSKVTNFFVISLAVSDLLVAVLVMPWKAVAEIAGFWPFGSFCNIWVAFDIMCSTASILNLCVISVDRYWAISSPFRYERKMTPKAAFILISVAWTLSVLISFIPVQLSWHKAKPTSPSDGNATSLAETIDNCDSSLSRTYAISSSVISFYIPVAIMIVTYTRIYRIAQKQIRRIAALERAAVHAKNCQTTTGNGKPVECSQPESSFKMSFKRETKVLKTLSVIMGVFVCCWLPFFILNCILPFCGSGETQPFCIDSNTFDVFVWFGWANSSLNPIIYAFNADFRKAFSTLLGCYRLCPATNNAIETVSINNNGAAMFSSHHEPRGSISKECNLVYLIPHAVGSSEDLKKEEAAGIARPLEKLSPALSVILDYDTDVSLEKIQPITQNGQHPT

[6] = target: T2, D(2) dopamine receptor (Homo sapiens, UniProt P14416); assay: Displacement of [3H]spiperone from high-affinity state of human dopamine D2L receptor transfected in HEK293 cells after 2 hrs by scintillation counting analysis; assay type: cell-based
T2 sequence (P14416 whole entry): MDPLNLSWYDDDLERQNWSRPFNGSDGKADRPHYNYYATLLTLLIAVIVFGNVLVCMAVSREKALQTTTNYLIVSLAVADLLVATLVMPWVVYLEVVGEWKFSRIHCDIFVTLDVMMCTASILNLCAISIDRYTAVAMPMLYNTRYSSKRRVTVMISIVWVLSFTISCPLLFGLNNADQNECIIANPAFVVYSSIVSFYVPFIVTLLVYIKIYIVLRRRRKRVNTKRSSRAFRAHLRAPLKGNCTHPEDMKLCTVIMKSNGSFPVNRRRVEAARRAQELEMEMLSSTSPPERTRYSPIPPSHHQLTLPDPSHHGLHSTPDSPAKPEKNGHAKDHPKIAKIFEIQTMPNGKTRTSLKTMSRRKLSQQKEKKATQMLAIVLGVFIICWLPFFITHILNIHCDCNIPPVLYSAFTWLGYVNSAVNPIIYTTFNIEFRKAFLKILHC

[7] = target: T2, D(2) dopamine receptor; assay: Displacement of [3H]spiperone from low-affinity state of human dopamine D2L receptor transfected in HEK293 cells after 2 hrs by scintillation counting analysis; assay type: cell-based
[8] = target: T2, D(2) dopamine receptor; assay: Displacement of [3H]spiperone from low-affinity state of human dopamine D2S receptor transfected in HEK293 cells after 2 hrs by scintillation counting analysis; assay type: cell-based
[9] = target: T2, D(2) dopamine receptor; assay: Agonist activity at human dopamine D2L receptor expressed in HEK293 cells assessed as inhibition of forskolin-induced cAMP accumulation after 30 mins by LANCE assay; assay type: functional, cell-based
[10] = Lipophilicity, log D of the compound; assay type: physicochemical; details: octanol/water
How it was run: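 Shake-flask LogD of the [18F]-labelled tracer. Activity left on the HLB cartridge was eluted with n-octanol. The eluate was vortexed 5 min at rt with an equal volume of 1 M phosphate buffer, pH 7.4, then centrifuged at 17 000g for 10 min. Organic and aqueous aliquots were gamma-counted and corrected for intact-tracer fraction by radio-TLC. Each run was in duplicate, and the mean was taken from ≥2 independent experiments.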

[11] = test system: Nucleic Acid; assay: Ratio of drug level from striatum to cerebellum of Sprague-Dawley rat at 4.5 +/- 3.6 nM after 35 mins by autoradiographic analysis in presence of dopamine D2/3 receptor antagonist raclopride; assay type: nucleic-acid assay
How it was run: (§1)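 Rat brain slice autoradiography with 10 μM raclopride co-incubated to define nonspecific binding. Slices were preincubated 15 min at rt in Tris buffer (5 mM KCl, 2 mM CaCl2, 2 mM MgCl2, 120 mM NaCl, pH 7.4). They were then exposed 35 min at 37 °C to radioligand at about 5 nM, washed ice-cold, and imaged on phosphor screens for 6–10 h with striatal and reference-region ROIs.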

[12] = test system: Nucleic Acid; assay: Ratio of drug level from striatum to cortex of Sprague-Dawley rat at 4.5 +/- 3.6 nM after 35 mins by autoradiographic analysis in presence of dopamine D2/3 receptor antagonist raclopride; how it was run: as §1
[13] = test system: Nucleic Acid; assay: Ratio of drug level from striatum to cortex of Sprague-Dawley rat at […] after 35 mins by autoradiographic analysis in presence of GTP; assay type: ADME, tissue-based
[14] = test system: Nucleic Acid; assay: Ratio of drug level from striatum to cerebellum of Sprague-Dawley rat at […] after 35 mins by autoradiographic analysis in presence of GTP; assay type: ADME, nucleic-acid assay
[15] = test system: Nucleic Acid; assay: Ratio of drug level from striatum to cerebellum of Sprague-Dawley rat at […] after 35 mins by autoradiographic analysis; assay type: ADME, nucleic-acid assay
[16] = test system: Nucleic Acid; assay: Ratio of drug level from striatum to cortex of Sprague-Dawley rat at […] after 35 mins by autoradiographic analysis; assay type: ADME, tissue-based
[17] = test system: Nucleic Acid; assay: Ratio of drug level from striatum to cortex of Sprague-Dawley rat at […] after 35 mins by autoradiographic analysis in presence of dopamine D2/3 receptor antagonist raclopride
[18] = test system: Nucleic Acid; assay: Ratio of drug level from striatum to cortex of Sprague-Dawley rat at 4.5 +/- 3.6 nM after 35 mins by autoradiographic analysis; assay type: ADME, tissue-based
How it was run: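 In vitro autoradiography on rat brain slices. Slices were preincubated 15 min at rt in 50 mM Tris-HCl, 5 mM KCl, 2 mM CaCl2, 2 mM MgCl2, 120 mM NaCl, pH 7.4. They were then incubated 35 min at 37 °C with radioligand at about 5 nM, washed in ice-cold buffer and dipped in water. Phosphor screens were exposed 6–10 h, with manual striatal and reference-region ROIs. Values are mean SD over slides from n experiments.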

[19] = test system: Nucleic Acid; assay: Ratio of drug level from striatum to cerebellum of Sprague-Dawley rat at […] after 35 mins by autoradiographic analysis in presence of dopamine D2/3 receptor antagonist raclopride; assay type: nucleic-acid assay
[20] = test system: Nucleic Acid; assay: Ratio of drug level from striatum to cerebellum of Sprague-Dawley rat at 5.8 +/- […] after 35 mins by autoradiographic analysis in presence of dopamine D2/3 receptor antagonist raclopride; assay type: nucleic-acid assay; details: in vitro
[21] = test system: Nucleic Acid; assay: Ratio of drug level from striatum to cortex of Sprague-Dawley rat at 5.8 +/- […] after 35 mins by autoradiographic analysis; assay type: ADME, tissue-based; details: in vitro
[22] = test system: Nucleic Acid; assay: Ratio of drug level from striatum to cerebellum of Sprague-Dawley rat at 5.8 +/- […] after 35 mins by autoradiographic analysis in presence of GTP; assay type: ADME, nucleic-acid assay; details: in vitro
[23] = test system: Nucleic Acid; assay: Ratio of drug level from striatum to cerebellum of Sprague-Dawley rat at 5.8 +/- […] after 35 mins by autoradiographic analysis; assay type: ADME, nucleic-acid assay; details: in vitro
[24] = test system: Nucleic Acid; assay: Ratio of drug level from striatum to cortex of Sprague-Dawley rat at 5.8 +/- […] after 35 mins by autoradiographic analysis in presence of dopamine D2/3 receptor antagonist raclopride; details: in vitro
[25] = test system: Nucleic Acid; assay: Ratio of drug level from striatum to cortex of Sprague-Dawley rat at 5.8 +/- […] after 35 mins by autoradiographic analysis in presence of GTP; assay type: ADME, tissue-based; details: in vitro
[26] = target: D(2) dopamine receptor (Rattus norvegicus, UniProt P61169); assay: Displacement of dopamine/[3-H]domperidone from high-affinity state of rat D2L receptor
Chain of D(2) dopamine receptor (Rattus norvegicus, UniProt P61169) (P61169 whole entry): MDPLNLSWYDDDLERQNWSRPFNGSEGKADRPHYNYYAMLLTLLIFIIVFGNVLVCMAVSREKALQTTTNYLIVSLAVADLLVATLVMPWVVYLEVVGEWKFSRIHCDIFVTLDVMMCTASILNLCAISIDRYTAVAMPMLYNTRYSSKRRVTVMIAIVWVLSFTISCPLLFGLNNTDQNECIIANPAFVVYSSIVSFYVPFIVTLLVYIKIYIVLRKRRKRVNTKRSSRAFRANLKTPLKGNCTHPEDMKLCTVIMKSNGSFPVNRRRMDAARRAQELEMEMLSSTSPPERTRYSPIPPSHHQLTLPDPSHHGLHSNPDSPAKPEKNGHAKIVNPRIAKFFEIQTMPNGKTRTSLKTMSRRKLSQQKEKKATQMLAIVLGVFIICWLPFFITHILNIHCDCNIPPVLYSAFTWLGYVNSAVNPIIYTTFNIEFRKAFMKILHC

Row | SMILES | Ki ([1]; read-out: Ki) | Ki ([1]; read-out: pKi (converted)) | Ratio Ki [2] | Ki ([3]; read-out: Ki) | Ki ([4]; read-out: Ki) | Ki ([4]; read-out: pKi (converted)) | Ki ([5]; read-out: Ki) | Ki ([5]; read-out: pKi (converted)) | Ki ([7]; read-out: Ki) | Ki ([7]; read-out: pKi (converted)) | Ki ([8]; read-out: Ki) | EC50 [9] | also measured
1 | Oc1ccc2c(c1)O[C@@H](CNCc1cccc(I)c1)CC2 | 7.87 nM | 2.88 nM | > 100 | 0.97 nM | 4640 nM | 4570 nM | 4290 nM | 3890 nM | 72.9 nM | 33.9 nM | 30.8 nM | 0.0316 nM | Ki ([6]; read-out: Ki): 2.06 nM; Ki ([6]; read-out: pKi (converted)): 1.02 nM; Ki ([8]; read-out: pKi (converted)): 28.8 nM
2 | Oc1ccc2c(c1)O[C@@H](CNCc1ccc(OCCCC[18F])cc1)CC2 |  |  |  |  |  |  |  |  |  |  |  |  | logD [10]: 2.45; Ratio [11]: 1.04; Ratio [12]: 1.05; Ratio [13]: 1.13; Ratio [14]: 1.2; Ratio [15]: 1.85; Ratio [16]: 1.68; Ratio [17]: 1.03; Ratio [18]: 1.16; Ratio [19]: 1.1
3 | Oc1ccc2c(c1)O[C@@H](CNCc1ccc(OCCCCF)cc1)CC2 | 12.1 nM |  | > 100 | 32.1 nM | 2890 nM | 2450 nM | 6910 nM | 6610 nM | 80.5 nM | 61.7 nM | 92.7 nM | 0.398 nM | Ki ([6]; read-out: Ki): 5.6 nM; Ki ([8]; read-out: pKi (converted)): 91.2 nM
4 | Oc1ccc2c(c1)O[C@@H](CNCCN1CCN(c3ccc(I)cc3)CC1)CC2 | 23 nM | 21.9 nM | > 100 | 9.7 nM | 3480 nM |  | 3960 nM | 3890 nM | 80.5 nM | 66.1 nM | 131 nM | 1.58 nM | 
5 | Oc1ccc2c(c1)O[C@@H](CNCc1ccc(I)cc1)CC2 | 13.9 nM | 5.62 nM |  | 1.59 nM |  | 3550 nM | 8670 nM | 8130 nM |  |  |  |  | Ki ([3]; read-out: pKi (converted)): 1.55 nM
6 | Oc1ccc2c(c1)O[C@@H](CN1CCN(c3ccc(OCCF)cc3)CC1)CC2 | 39.4 nM | 37.2 nM | > 100 | 131 nM | 19700 nM |  |  |  |  |  |  |  | Ki ([3]; read-out: pKi (converted)): 47.9 nM; inhibition [5]: inactive; inhibition [6]: inactive; inhibition [7]: inactive; inhibition [8]: inactive
7 | Oc1ccc2c(c1)O[C@@H](CN1CCN(c3ccc(I)cc3)CC1)CC2 | 24.2 nM |  | > 100 | 14.3 nM | 17800 nM | 17400 nM | 46500 nM |  |  |  |  |  | inhibition [6]: inactive; inhibition [7]: inactive; inhibition [8]: inactive
8 | Oc1ccc2c(c1)O[C@@H](CNCc1ccccc1OCCCCF)CC2 | 33 nM |  | > 100 |  |  |  | 1160 nM |  | 156 nM | 145 nM | 452 nM |  | 
9 | CCCCCCNC[C@H]1CCc2ccc(O)cc2O1 | 547 nM | 19.1 nM |  | 5.7 nM | 27700 nM | 2750 nM | 10900 nM | 10500 nM |  |  |  | 0.0501 nM | Ki ([3]; read-out: pKi (converted)): 5.01 nM
10 | Oc1ccc2c(c1)O[C@@H](CNCc1ccccc1)CC2 |  |  |  |  | 3830 nM | 3720 nM | 7250 nM |  |  |  |  |  | 
11 | Oc1ccc2c(c1)O[C@@H](CNCCN1CCN(c3ccc(OCC[18F])cc3)CC1)CC2 |  |  |  |  |  |  |  |  |  |  |  |  | logD [10]: 1.48; Ratio [20]: 1.65; Ratio [21]: 1.9; Ratio [22]: 1.67; Ratio [23]: 2.64; Ratio [24]: 1.2; Ratio [25]: 1.48
12 | Oc1ccc2c(c1)O[C@@H](CNCc1ccccc1I)CC2 | 1.79 nM | 1.66 nM | > 100 |  |  |  | 436 nM | 417 nM | 51.2 nM | 29.5 nM | 166 nM |  | Ki ([6]; read-out: Ki): 0.68 nM; Ki ([6]; read-out: pKi (converted)): 0.162 nM; Ki ([8]; read-out: pKi (converted)): 83.2 nM
13 | Oc1ccc2c(c1)O[C@@H](CNCCN1CCN(c3ccc(OCCF)cc3)CC1)CC2 | 10 nM | 8.71 nM | > 100 | 27.7 nM | 9700 nM |  |  |  | 235 nM | 219 nM | 252 nM | 0.158 nM | Ki ([3]; read-out: pKi (converted)): 22.9 nM; inhibition [5]: inactive; Ki ([6]; read-out: Ki): 6.67 nM; Ki ([6]; read-out: pKi (converted)): 5.01 nM; Ki ([8]; read-out: pKi (converted)): 234 nM
14 | CCCN1CCO[C@@H]2c3cc(O)ccc3CC[C@H]21 [NAXAGOLIDE HYDROCHLORIDE] |  |  |  |  |  |  |  |  |  |  |  |  | Ki [26]: 0.6 nM
